Common to all, as to type: ADME, organism-based
The test system of data set [1] is Serum. Briefly: Drug level in pediatric patient serum with gram-negative bacterial infection at 4.8 mg/kg/day, iv administered every 8 hrs for 7 days measured after 30 mins by LS/MS/MS analysis. The conditions noted are these: human, in vivo, 0.5 h. Further details: route intravenous. The method, boiled down:
(§1)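 Serum was taken 30 min after the end of the 20-min IV CMS infusion (every 8 h) and stored at −80°C. It underwent acid hydrolysis with 1 M H2SO4 for 15–20 min, neutralisation with 1 M NaOH, and precipitation with acetonitrile containing 0.1% TFA. LC-MS-MS colistin before hydrolysis was subtracted from colistin after hydrolysis to give CMS. Values are means of two days.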

Data set [2] concerns Serum. Briefly: Drug level in pediatric patient serum with gram-negative bacterial infection assessed as Colistin level at 18 mg/kg/day, iv administered every 8 hrs for 42 days measured after 30 mins by LS/MS/MS analysis. Set-up: route intravenous. As to conditions: human, in vivo, 0.5 h. The method, boiled down: (§2)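 Blood was drawn 30 min after the end of the 20-min IV CMS infusion, given every 8 h. Serum was separated by centrifugation, stored at −80°C, and assayed by LC-MS-MS for colistin A plus B (interday CV <4.4%, accuracy within ±1.9%). Values are means of two sampling days; course 1 was sampled once.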

Data set [3] concerns Serum. The data set can be described thus: Drug level in pediatric patient serum with gram-negative bacterial infection before initiation of 16 mg/kg/day, iv administered every 8 hrs for 93 days by LS/MS/MS analysis. Set-up: route intravenous. The conditions noted are these: human, in vivo. The method, boiled down:
(§3)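 Trough sampling: blood was drawn immediately before the 20-min IV CMS infusion (every 8 h), and CSF was taken from EVD systems within 1 h before infusion. Samples were stored at −80°C and analysed by LC-MS-MS for colistin, and for CMS via acid hydrolysis with subtraction. CSF was diluted 1:1 with serum. Values are means of two days.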

For data set [4], the system named is Serum. The data set can be described thus: Drug level in pediatric patient serum with gram-negative bacterial infection before initiation of 16 mg/kg/day, iv administered every 8 hrs for 51 days by LS/MS/MS analysis. Further details: route intravenous. As to conditions: human, in vivo. The method, boiled down: as §3
Data set [5] can be described thus: Drug level in pediatric patient cerebrospinal fluid with gram-negative bacterial infection assessed as Colistin level at 18 mg/kg/day, iv administered every 8 hrs for 42 days measured after 30 mins by LS/MS/MS analysis. Set-up: route intravenous. As to conditions: human, in vivo, 0.5 h. Summed up: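 Children (1 month to 14 years) received CMS in 30 to 50 ml normal saline by 20-min IV infusion every 8 h. CSF was taken from EVD systems alongside blood, after the end of infusion, and stored at −80°C. It was diluted 1:1 with serum, protein-precipitated, and analysed by LC-MS-MS for colistin A plus B against standards in pH 7.4 phosphate-buffered artificial-CSF Ringer with serum. Values are means of two days; course 1 was sampled once.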

Data set [6] can be described thus: Ratio of drug level in cerebrospinal fluid to Serum of pediatric patient with gram-negative bacterial infection at 16 mg/kg/day, iv administered every 8 hrs for 93 days by LS/MS/MS analysis. Further details: route intravenous. The conditions noted are these: human, csf. Summed up:
(§4)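 Percentages are the ratio of mean CSF concentration to mean serum concentration from paired samples. Blood was drawn immediately before and 30 min after the 20-min IV CMS infusion (every 8 h); CSF came from EVD systems concurrently. Both were measured by LC-MS-MS, for colistin directly and for CMS after acid hydrolysis. Pairs were repeated on two days.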

A short description of data set [7]: Drug level in pediatric patient cerebrospinal fluid with gram-negative bacterial infection at 18 mg/kg/day, iv administered every 8 hrs for 42 days measured after 30 mins by LS/MS/MS analysis. Further details: route intravenous. As to conditions: human, in vivo, 0.5 h. The method, boiled down:
(§5)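 CMS was given by 20-min IV infusion in saline every 8 h, and CSF was taken from EVD systems after the end of infusion. The CSF–serum 1:1 mix was treated with 1 M H2SO4 for 15–20 min, then 1 M NaOH, then acetonitrile with 0.1% TFA. CMS was calculated as colistin after hydrolysis minus colistin before hydrolysis, by LC-MS-MS, with CMS controls of 0.25–18.5 μg/ml. Values are means of two days; course 1 was sampled once.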

Data set [8] in a line: Ratio of drug level in cerebrospinal fluid to Serum of pediatric patient with gram-negative bacterial infection before initiation of 4.8 mg/kg/day, iv administered every 8 hrs for 7 days by LS/MS/MS analysis. Further details: route intravenous. The conditions noted are these: human, csf. Summed up:
as §4

A short description of data set [9]: Ratio of drug level in cerebrospinal fluid to Serum of pediatric patient with gram-negative bacterial infection before initiation of 16 mg/kg/day, iv administered every 8 hrs for 93 days by LS/MS/MS analysis. As to conditions: human, csf. Set-up: route intravenous. The method, boiled down:
as §4

The test system of data set [10] is Serum. The data set can be described thus: Drug level in pediatric patient serum with gram-negative bacterial infection before initiation of 10.4 mg/kg/day, iv administered every 8 hrs for 46 days by LS/MS/MS analysis. Set-up: route intravenous. As to conditions: human, in vivo. Summed up:
as §3

Data set [11] in a line: Drug level in pediatric patient cerebrospinal fluid with gram-negative bacterial infection at 16 mg/kg/day, iv administered every 8 hrs for 51 days measured after 30 mins by LS/MS/MS analysis. Set-up: route intravenous. As to conditions: human, in vivo, 0.5 h. Summed up:
as §5

The nature of data set [12]: Ratio of drug level in cerebrospinal fluid to Serum of pediatric patient with gram-negative bacterial infection at 16 mg/kg/day, iv administered every 8 hrs for 51 days by LS/MS/MS analysis. Set-up: route intravenous. As to conditions: human, csf. The method, boiled down: as §4
Data set [13] concerns Serum. Briefly: Drug level in pediatric patient serum with gram-negative bacterial infection at 10.4 mg/kg/day, iv administered every 8 hrs for 46 days measured after 30 mins by LS/MS/MS analysis. Further details: route intravenous. The conditions noted are these: human, in vivo, 0.5 h. The method, boiled down: as §1
Data set [14] deals with Serum. The data set can be described thus: Drug level in pediatric patient serum with gram-negative bacterial infection before initiation of 18 mg/kg/day, iv administered every 8 hrs for 42 days by LS/MS/MS analysis. Set-up: route intravenous. The conditions noted are these: human, in vivo. The method, boiled down: as §3
The subject of data set [15] is Serum. The data set can be described thus: Drug level in pediatric patient serum with gram-negative bacterial infection assessed as Colistin level at 16 mg/kg/day, iv administered every 8 hrs for 51 days measured after 30 mins by LS/MS/MS analysis. Set-up: route intravenous. As to conditions: human, in vivo, 0.5 h. Summed up: as §2
The subject of data set [16] is Serum. Briefly: Drug level in pediatric patient serum with gram-negative bacterial infection assessed as Colistin level at 4.8 mg/kg/day, iv administered every 8 hrs for 7 days measured after 30 mins by LS/MS/MS analysis. As to conditions: human, in vivo, 0.5 h. Set-up: route intravenous. The method, boiled down:
as §2

Data set [17] in a line: Ratio of drug level in cerebrospinal fluid to Serum of pediatric patient with gram-negative bacterial infection assessed as Colistin level at 18 mg/kg/day, iv administered every 8 hrs for 42 days by LS/MS/MS analysis. The conditions noted are these: human, csf. Further details: route intravenous. Summed up:
as §4

Data set [18] can be described thus: Ratio of drug level in cerebrospinal fluid to Serum of pediatric patient with gram-negative bacterial infection assessed as Colistin level at 10.4 mg/kg/day, iv administered every 8 hrs for 46 days by LS/MS/MS analysis. Set-up: route intravenous. As to conditions: human, csf. Summed up:
as §4

Data set [19] in a line: Ratio of drug level in cerebrospinal fluid to Serum of pediatric patient with gram-negative bacterial infection before initiation of 18 mg/kg/day, iv administered every 8 hrs for 42 days by LS/MS/MS analysis. Set-up: route intravenous. The conditions noted are these: human, csf. Summed up:
as §4

Data set [20] in a line: Ratio of drug level in cerebrospinal fluid to Serum of pediatric patient with gram-negative bacterial infection assessed as Colistin level at 4.8 mg/kg/day, iv administered every 8 hrs for 7 days by LS/MS/MS analysis. As to conditions: human, csf. Set-up: route intravenous. The method, boiled down: as §4
Data set [21] in a line: Drug level in pediatric patient cerebrospinal fluid with gram-negative bacterial infection before initiation of 10.4 mg/kg/day, iv administered every 8 hrs for 46 days by LS/MS/MS analysis. Further details: route intravenous. As to conditions: human, in vivo. The method, boiled down:
as §3

A short description of data set [22]: Ratio of drug level in cerebrospinal fluid to Serum of pediatric patient with gram-negative bacterial infection assessed as Colistin level at16 mg/kg/day, iv administered every 8 hrs for 93 days by LS/MS/MS analysis. The conditions noted are these: human, csf. The method, boiled down: as §4

Consider COLISTIN, for which the Drug uptake in data set [1] was determined as 2.86 µg/mL; in [2], 2.2 µg/mL; in [3] it was 0.75 µg/mL; in [4], 0.93 µg/mL; in data set [5], 0.07 µg/mL; in data set [7], 0.03 µg/mL. The Drug uptake in [10] amounted to 0.84 µg/mL; in [11], 0.09 µg/mL; in data set [13] it was 7.9 µg/mL; in data set [14] it was 6.11 µg/mL; in data set [15], 1.6 µg/mL; in data set [16] it was 0.29 µg/mL. In [21], this sequence gave a Drug uptake of 0.03 µg/mL. Also, the Ratio in data set [6] was 3.1%; in [8], 20.6%; in data set [9], 50.9%; in data set [12], 0.9%; in data set [17], 3.2%; in [18], 3.4%. Besides, the Ratio was 0.6% in data set [19], 19.3% in data set [20] and 34.8% in data set [22].
